From ChEMBL document CHEMBL1155433, “Benzimidazole Thumb Pocket I finger-loop inhibitors of HCV NS5B polymerase: improved drug-like properties through C-2 SAR in three sub-series” (Bioorg Med Chem Lett, 2010)
Converted amounts (≈) assume the structure as drawn.

Assays:
[1] = Inhibition of calf thymus DNA-directed RNA polymerase 2 assessed as [33P]UTP incorporated into the RNA after 120 mins by scintillation counting; set-up: species or system Bos taurus
[2] = Cytotoxicity against human HuH7 cells; assay type: cell-based, Huh-7; conditions: read-out: TC50 (the source's name)
Hepatitis C virus [3] = assay: Inhibition of HCV 1b NS5Bdelta21 polymerase assessed as [3H]UTP incorporated into the biotinylated primer after 90 mins by scintillation counting; assay type: functional, Hepatitis C virus subtype 1b
Hepatitis C virus [4] = assay: Antiviral activity against HCV1b in human Huh7 cells assessed as reduction of viral RNA replication after 72 hrs by luciferase reporter assay; assay type: functional, organism-based, Hepacivirus hominis; conditions: genotype 1b, Huh-7, 72 h
[5] = Solubility in phosphate buffer at pH 7.2 after 24 hrs by shake flask method; assay type: physicochemical
[6] = (§1) Half life in human liver microsomes at 10 uM; assay type: ADME, Microsome; conditions: liver microsomes
In short: (§2)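 Half-life was measured with compound at 10 µM in human or rat liver microsomes.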

[7] = Half life in rat liver microsomes at 10 uM; assay type: ADME, Microsome; in short: as §2
Cytochrome P450 2C19 = Cytochrome P450 2C19 (Homo sapiens, UniProt P33261); assay: Inhibition of CYP2C19; assay type: ADME
Cytochrome P450 2C9 = Cytochrome P450 2C9 (Homo sapiens, UniProt P11712); assay: Inhibition of CYP2C9; assay type: ADME
[8] = Permeability across human Caco-2 cells; assay type: ADME, cell-based; conditions: read-out: permeability
[9] = AUC in Sprague-Dawley rat plasma at 5 mg/kg, po; assay type: ADME, organism-based; set-up: dose 5 mg/kg, route oral
In short: (§3)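 Male Sprague-Dawley rats, fasted overnight, given 5 mg/kg by oral gavage in 0.5% methocel/0.3% Tween-80. Plasma was pooled from three animals at each time point over 0–8 h. Compound was quantified after liquid–liquid extraction by HPLC with UV detection.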

[10] = Mean residence time in Sprague-Dawley rat plasma at 5 mg/kg, po; assay type: ADME, organism-based; set-up: dose 5 mg/kg, route oral; in short: as §3
[11] = Tmax in Sprague-Dawley rat plasma at 5 mg/kg, po; assay type: ADME, organism-based; set-up: dose 5 mg/kg, route oral; in short: as §3
Homo sapiens = species: Homo sapiens; assay: Protein binding in human plasma by equilibrium dialysis method; conditions: read-out: PPB (converted)
[12] = Cmax in Sprague-Dawley rat plasma at 5 mg/kg, po; assay type: ADME, organism-based; set-up: dose 5 mg/kg, route oral; in short: as §3
Cytochrome P450 3A4 = Cytochrome P450 3A4 (Homo sapiens, UniProt P08684); assay: Inhibition of CYP3A4; assay type: ADME
Liver microsomes = assay: as §1; assay type: ADME, Microsome; conditions: microsomes, 10 µM; in short: as §2

Cytochrome P450 2C9, sequence (P11712 whole entry): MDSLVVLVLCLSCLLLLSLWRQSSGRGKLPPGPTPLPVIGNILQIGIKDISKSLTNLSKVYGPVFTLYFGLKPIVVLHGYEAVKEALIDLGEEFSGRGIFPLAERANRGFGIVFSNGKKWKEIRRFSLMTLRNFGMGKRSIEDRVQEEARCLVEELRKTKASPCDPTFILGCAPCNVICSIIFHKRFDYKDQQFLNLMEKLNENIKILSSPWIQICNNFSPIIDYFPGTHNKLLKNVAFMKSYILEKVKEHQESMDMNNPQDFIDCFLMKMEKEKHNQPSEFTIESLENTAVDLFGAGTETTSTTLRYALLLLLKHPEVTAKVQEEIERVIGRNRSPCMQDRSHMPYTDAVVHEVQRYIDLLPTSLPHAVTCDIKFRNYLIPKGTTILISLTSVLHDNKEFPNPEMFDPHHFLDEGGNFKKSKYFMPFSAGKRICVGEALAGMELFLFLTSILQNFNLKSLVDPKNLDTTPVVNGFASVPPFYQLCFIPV
Cytochrome P450 2C19, sequence (P33261 whole entry): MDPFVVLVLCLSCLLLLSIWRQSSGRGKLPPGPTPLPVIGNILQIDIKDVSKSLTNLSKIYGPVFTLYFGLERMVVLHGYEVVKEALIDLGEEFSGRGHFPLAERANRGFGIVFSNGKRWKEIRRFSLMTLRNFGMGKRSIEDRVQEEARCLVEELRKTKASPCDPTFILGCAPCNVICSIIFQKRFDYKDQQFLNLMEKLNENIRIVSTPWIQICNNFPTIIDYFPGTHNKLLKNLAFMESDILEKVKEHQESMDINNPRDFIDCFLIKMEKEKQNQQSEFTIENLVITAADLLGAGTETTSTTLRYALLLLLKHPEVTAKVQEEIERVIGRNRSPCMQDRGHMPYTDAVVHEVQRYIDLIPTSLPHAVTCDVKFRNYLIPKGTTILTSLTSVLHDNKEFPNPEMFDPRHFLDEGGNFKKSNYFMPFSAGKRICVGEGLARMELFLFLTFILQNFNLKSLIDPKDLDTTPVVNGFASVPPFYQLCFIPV
Cytochrome P450 3A4, sequence (P08684 whole entry): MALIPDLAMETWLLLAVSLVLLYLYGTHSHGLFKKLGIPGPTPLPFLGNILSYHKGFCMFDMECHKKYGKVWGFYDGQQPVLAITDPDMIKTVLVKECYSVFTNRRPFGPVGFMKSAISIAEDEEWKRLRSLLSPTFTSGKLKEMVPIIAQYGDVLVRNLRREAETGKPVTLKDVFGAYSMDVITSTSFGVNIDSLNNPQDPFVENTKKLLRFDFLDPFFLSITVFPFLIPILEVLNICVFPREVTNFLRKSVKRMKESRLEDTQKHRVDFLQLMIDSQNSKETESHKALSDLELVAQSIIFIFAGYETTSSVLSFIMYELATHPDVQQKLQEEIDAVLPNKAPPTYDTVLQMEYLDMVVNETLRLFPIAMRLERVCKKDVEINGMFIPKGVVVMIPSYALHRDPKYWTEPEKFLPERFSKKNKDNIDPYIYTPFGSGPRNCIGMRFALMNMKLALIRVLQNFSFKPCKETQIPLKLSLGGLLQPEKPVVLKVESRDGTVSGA

Q: What does the source list for O=C(O)/C=C/c1ccc(NC(=O)C2(NC(=O)c3ccc4c(c3)nc(-c3ccoc3)n4C3CCCCC3)CCC2)cc1?
A: IC50 [1]: > 250 µM; CC50 [2]: > 10 µM; IC50 (Hepatitis C virus [3]): 0.05 µM; EC50 (Hepatitis C virus [4]): 1.1 µM

Q: Which IC50 [1] does the source give for O=C(O)/C=C/c1ccc(NC(=O)C2(NC(=O)c3ccc4c(c3)nc(-c3ccco3)n4C3CCCCC3)CCC2)cc1 here?
A: > 250 µM

Q: What about the CC50 [2] of the same compound?
A: > 10 µM

Q: And the IC50 (Hepatitis C virus [3])?
A: 0.11 µM

Q: And the EC50 (Hepatitis C virus [4])?
A: 1.2 µM

Q: Which IC50 [1] does the source give for O=C(O)/C=C/c1ccc(NC(=O)C2(NC(=O)c3ccc4c(c3)nc(-c3ccsc3)n4C3CCCCC3)CCC2)cc1 here?
A: > 250 µM

Q: And the CC50 [2]?
A: > 10 µM

Q: What about the IC50 (Hepatitis C virus [3]) of the same compound?
A: 0.12 µM

Q: And the EC50 (Hepatitis C virus [4])?
A: 1.5 µM

Q: With Cn1cccc1-c1nc2cc(C(=O)N[C@@H](Cc3c[nH]c4ccc(O)cc34)c3cscn3)ccc2n1C1CCCCC1 as the compound, how does the CC50 [2] read?
A: > 10 µM

Q: And the IC50 (Hepatitis C virus [3])?
A: 0.73 µM

Q: And the EC50 (Hepatitis C virus [4])?
A: 2.7 µM

Q: For Cn1cccc1-c1nc2cc(C(=O)NC3(C(=O)Nc4ccc(/C=C/C(=O)O)cc4)CCC3)ccc2n1C1CCCCC1, which IC50 [1] is on record?
A: > 250 µM

Q: And the CC50 [2]?
A: > 10 µM

Q: And the IC50 (Hepatitis C virus [3])?
A: 0.09 µM

Q: And the EC50 (Hepatitis C virus [4])?
A: 0.7 µM

Q: Which CC50 [2] does the source give for O=C(N[C@@H](Cc1c[nH]c2ccc(O)cc12)c1cscn1)c1ccc2c(c1)nc(-c1ccccn1)n2C1CCCCC1 here?
A: > 10 µM

Q: What about the IC50 (Hepatitis C virus [3]) of the same compound?
A: 0.69 µM

Q: What about the EC50 (Hepatitis C virus [4]) of the same compound?
A: 1.9 µM

Q: For O=C(O)/C=C/c1ccc(NC(=O)C2(NC(=O)c3ccc4c(c3)nc(-c3ccccn3)n4C3CCCCC3)CCC2)cc1, which IC50 [1] is on record?
A: > 250 µM

Q: What about the CC50 [2] of the same compound?
A: > 10 µM

Q: And the IC50 (Hepatitis C virus [3])?
A: 0.1 µM

Q: What about the EC50 (Hepatitis C virus [4]) of the same compound?
A: 0.7 µM

Q: Which results are given for O=C(N[C@@H](Cc1c[nH]c2ccc(O)cc12)c1cscn1)c1ccc2c(c1)nc(-c1ccccc1)n2C1CCCCC1?
A: CC50 [2]: > 10 µM; IC50 (Hepatitis C virus [3]): 1.16 µM; EC50 (Hepatitis C virus [4]): 2.4 µM

Q: What does the source list for O=C(O)/C=C/c1ccc(NC(=O)C2(NC(=O)c3ccc4c(c3)nc(-c3ccccc3)n4C3CCCCC3)CCC2)cc1?
A: IC50 [1]: > 250 µM; CC50 [2]: > 10 µM; IC50 (Hepatitis C virus [3]): 0.2 µM; EC50 (Hepatitis C virus [4]): 1.2 µM

Q: With O=C(O)/C=C/c1ccc(NC(=O)C2(NC(=O)c3ccc4c(c3)nc(-c3ccoc3)n4C3CCCCC3)CCCC2)cc1 as the compound, how does the solubility thermodynamic at 24 h [5] read?
A: 0.125 mg/mL (≈ 221 µM)

Q: And the IC50 [1]?
A: > 250 µM

Q: And the half-life at 10 µM [6]?
A: 77 min

Q: What about the half-life at 10 µM [7] of the same compound?
A: 54 min

Q: What about the IC50 (Cytochrome P450 2C19) of the same compound?
A: 7.7 µM

Q: What about the CC50 [2] of the same compound?
A: > 10 µM

Q: And the IC50 (Cytochrome P450 2C9)?
A: 11.5 µM

Q: What about the Papp [8] of the same compound?
A: 39 nm/s

Q: What about the EC50 (Hepatitis C virus [4]) of the same compound?
A: 0.88 µM

Q: Which results are given for O=C(O)/C=C/c1ccc(NC(=O)C2(NC(=O)c3ccc4c(c3)nc(-c3ccccn3)n4C3CCCCC3)CCCC2)cc1?
A: AUC [9]: 510 nM·h; solubility thermodynamic at 24 h [5]: 0.1 mg/mL (≈ 173 µM); IC50 [1]: > 250 µM; MRT [10]: 44.4 min; half-life at 10 µM [6]: 67 min; half-life at 10 µM [7]: 17 min; IC50 (Cytochrome P450 2C19): 7.4 µM; CC50 [2]: > 10 µM; Tmax [11]: 30 min; IC50 (Cytochrome P450 2C9): 4 µM; Papp [8]: 95 nm/s; fraction unbound (Homo sapiens): 0.124; Cmax [12]: 0.58 µM; EC50 (Hepatitis C virus [4]): 0.58 µM

Q: With O=C(O)/C=C/c1ccc(NC(=O)C2(NC(=O)c3ccc4c(c3)nc(-c3cccs3)n4C3CCCCC3)CCC2)cc1 as the compound, how does the IC50 [1] read?
A: > 250 µM

Q: What about the CC50 [2] of the same compound?
A: > 10 µM

Q: What about the IC50 (Hepatitis C virus [3]) of the same compound?
A: 0.11 µM

Q: What about the EC50 (Hepatitis C virus [4]) of the same compound?
A: 1.2 µM

Q: Which IC50 (Hepatitis C virus [3]) does the source give for O=C(N[C@@H](Cc1c[nH]c2ccc(O)cc12)C(=O)O)c1ccc2c(c1)nc(-c1cccs1)n2C1CCCCC1 here?
A: 0.08 µM

Q: What does the source list for O=C(N[C@@H](Cc1c[nH]c2ccc(O)cc12)c1cscn1)c1ccc2c(c1)nc(-c1cccs1)n2C1CCCCC1?
A: CC50 [2]: > 10 µM; IC50 (Hepatitis C virus [3]): 0.45 µM; EC50 (Hepatitis C virus [4]): 2.8 µM

Q: With Cn1cccc1-c1nc2cc(C(=O)N[C@@H](Cc3c[nH]c4ccc(O)cc34)C(=O)O)ccc2n1C1CCCCC1 as the compound, how does the IC50 (Hepatitis C virus [3]) read?
A: 0.06 µM

Q: For O=C(N[C@@H](Cc1c[nH]c2ccc(O)cc12)C(=O)O)c1ccc2c(c1)nc(-c1ccccc1)n2C1CCCCC1, which IC50 (Hepatitis C virus [3]) is on record?
A: 0.23 µM

Q: Which IC50 (Hepatitis C virus [3]) does the source give for O=C(N[C@@H](Cc1c[nH]c2ccc(O)cc12)C(=O)O)c1ccc2c(c1)nc(-c1ccco1)n2C1CCCCC1 here?
A: 0.08 µM

Q: For O=C(N[C@@H](Cc1c[nH]c2ccc(O)cc12)C(=O)O)c1ccc2c(c1)nc(-c1ccsc1)n2C1CCCCC1, which IC50 (Hepatitis C virus [3]) is on record?
A: 0.16 µM

Q: Which results are given for O=C(N[C@@H](Cc1c[nH]c2ccc(O)cc12)c1cscn1)c1ccc2c(c1)nc(-c1ccco1)n2C1CCCCC1?
A: CC50 [2]: > 10 µM; IC50 (Hepatitis C virus [3]): 0.27 µM; EC50 (Hepatitis C virus [4]): 3.4 µM

Q: Which CC50 [2] does the source give for O=C(N[C@@H](Cc1c[nH]c2ccc(O)cc12)c1cscn1)c1ccc2c(c1)nc(-c1ccsc1)n2C1CCCCC1 here?
A: > 10 µM

Q: What about the IC50 (Hepatitis C virus [3]) of the same compound?
A: 0.52 µM

Q: What about the EC50 (Hepatitis C virus [4]) of the same compound?
A: 2.9 µM

Q: For O=C(N[C@@H](Cc1c[nH]c2ccc(O)cc12)C(=O)O)c1ccc2c(c1)nc(-c1ccoc1)n2C1CCCCC1, which IC50 (Hepatitis C virus [3]) is on record?
A: 0.03 µM

Q: For O=C(N[C@@H](Cc1c[nH]c2ccc(O)cc12)C(=O)O)c1ccc2c(c1)nc(-c1ccccn1)n2C1CCCCC1, which IC50 (Hepatitis C virus [3]) is on record?
A: 0.14 µM

Q: What does the source list for O=C(N[C@@H](Cc1c[nH]c2ccc(O)cc12)c1cscn1)c1ccc2c(c1)nc(-c1ccoc1)n2C1CCCCC1?
A: IC50 (Cytochrome P450 3A4): 0.44 µM; solubility thermodynamic at 24 h [5]: < 0.0001 mg/mL; t1/2 (Liver microsomes): 26 min; CC50 [2]: > 10 µM; IC50 (Hepatitis C virus [3]): 0.22 µM; EC50 (Hepatitis C virus [4]): 3.6 µM
